Values after ≈ are worked out from the molar mass of the structure shown. Active and inactive are the calls of the source. The rule behind the calls is not given here.
Columns and labels:
Format in all cases: functional
Penicillium chrysogenum = experiment: Antifungal activity against Penicillium chrysogenum CECT 2802 at 50 mg/ml after 72 hrs by agar diffusion test
In short: (§1)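 Agar diffusion: yeasts grown on yeast peptone dextrose agar and fungi on potato dextrose agar. Wells are filled with […] of compound solution in DMSO at various concentrations, and the clear-zone diameter is measured. Bracketed values give the lowest concentration (mg/ml) that produces a zone >11 mm. A first screen is run at 50 mg/ml.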

Escherichia coli = experiment: Antibacterial activity against Escherichia coli ATCC 8739 at 50 mg/ml after 24 hrs by agar diffusion test
In short: (§2)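 Agar diffusion: wells in agar filled with […] DMSO solution of compound at various concentrations; diameter of clear zone around application point measured. Bacteria grown 24 h at 37 °C on nutrient agar. Compounds first screened at 50 mg/ml; those active then tested at lower concentrations. Bracketed value = lowest concentration (mg/ml) giving zone >11 mm, reported only if activity retained at ≤1.25 mg/ml.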

Bacillus subtilis = experiment: Antibacterial activity against Bacillus subtilis ATCC 6633 at 50 mg/ml after 24 hrs by agar diffusion test; in short: as §2
[1] = test system: Mycobacterium tuberculosis; experiment: Antimycobacterial activity against Mycobacterium tuberculosis H37Rv after 45 days
In short: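 Canetti proportion method. Compound in DMSO is added to Löwenstein–Jensen egg medium before coagulation (30 min, 85 °C), tested at three levels plus a lower one where needed. Tubes are inoculated with H37Rv at 10⁵ cells/ml and incubated 45 days at 37 °C. Colony counts versus drug-free control give percentage inhibition.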

Candida tropicalis = experiment: Antifungal activity against Candida tropicalis ATCC 20336 at 50 mg/ml after 72 hrs by agar diffusion test; in short: as §1
Saccharomyces cerevisiae = experiment: Antifungal activity against Saccharomyces cerevisiae ATCC 9763 at 50 mg/ml after 72 hrs by agar diffusion test; in short: as §1
Micrococcus luteus [2] = experiment: Antibacterial activity against Sarcina lutea ATCC 9341 at 50 mg/ml after 24 hrs by agar diffusion test
In short: (§3)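 Agar diffusion: bacteria grown 24 h at 37 °C on nutrient agar. Wells in the agar are filled with […] of compound solution in DMSO at various concentrations. The diameter of the clear zone around the application point is measured. Bracketed values give the lowest concentration (mg/ml) that produces a zone >11 mm. A first screen is run at 50 mg/ml.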

Priestia megaterium = experiment: Antibacterial activity against Bacillus megaterium NRRL 1353895 at 50 mg/ml after 24 hrs by agar diffusion test; in short: as §2
Bacillus cereus = experiment: Antibacterial activity against Bacillus cereus ATCC 11778 at 50 mg/ml after 24 hrs by agar diffusion test; in short: as §2
Acinetobacter johnsonii = experiment: Antibacterial activity against Acinetobacter johnsonii ATCC 17909 at 50 mg/ml after 24 hrs by agar diffusion test; in short: as §2
Bacillus mycoides = experiment: Antibacterial activity against Bacillus mycoides DSMZ 274 at 50 mg/ml after 24 hrs by agar diffusion test; conditions: for zone of inhibition at 50000 µg/mL: DSMZ 274, 24 h, read-out: DIZ; in short: as §2
Bacillus = experiment: Antibacterial activity against Bacillus idosus B 241 at 50 mg/ml after 24 hrs by agar diffusion test; in short: as §2
Micrococcus luteus [3] = experiment: Antibacterial activity against Micrococcus luteus ATCC 9631 at 50 mg/ml after 24 hrs by agar diffusion test; in short: as §2
Staphylococcus aureus = experiment: Antibacterial activity against Staphylococcus aureus NRRL B 313 at 50 mg/ml after 24 hrs by agar diffusion test; in short: as §3

SMILES	diameter of the inhibition zone (DIZ) (Escherichia coli)	diameter of the inhibition zone (DIZ) (Bacillus subtilis)	MIC [1] [µM]	diameter of the inhibition zone (DIZ) (Candida tropicalis)	diameter of the inhibition zone (DIZ) (Saccharomyces cerevisiae)	diameter of the inhibition zone (DIZ) (Micrococcus luteus [2])	diameter of the inhibition zone (DIZ) (Priestia megaterium)	diameter of the inhibition zone (DIZ) (Bacillus cereus)	diameter of the inhibition zone (DIZ) (Acinetobacter johnsonii)	diameter of the inhibition zone (DIZ) (Bacillus mycoides)	diameter of the inhibition zone (DIZ) (Bacillus)	diameter of the inhibition zone (DIZ) (Micrococcus luteus [3])	diameter of the inhibition zone (DIZ) (Staphylococcus aureus)	diameter of the inhibition zone (DIZ) (Penicillium chrysogenum)	zone of inhibition at 50000 µg/mL (Bacillus mycoides) [mm]	further results
CC[C@H](CO)N1C(=O)c2cccc3cccc(c23)C1=O	inactive	inactive	> 18.6	inactive	inactive	inactive	inactive	inactive	inactive	inactive	inactive	inactive	inactive			zone of inhibition at 50000 µg/mL (Penicillium chrysogenum; CECT 2802, 72 h, read-out: DIZ): 10 mm
CC[C@H](CO)N1C(=O)CCC1=O	inactive	inactive	> 29.2	inactive	inactive	inactive	inactive	inactive	inactive	inactive	inactive	inactive	inactive	inactive		
CC[C@H](CO)NC(=O)C(C)(C)C	inactive		28.9 (≈ 5 µg/mL)	inactive	inactive	inactive	inactive		inactive			inactive		inactive	11	zone of inhibition at 50000 µg/mL (Bacillus subtilis; ATCC 6633, 24 h, read-out: DIZ): 15 mm; zone of inhibition at 50000 µg/mL (Bacillus cereus; ATCC 11778, 24 h, read-out: DIZ): 16 mm; zone of inhibition at 50000 µg/mL (Bacillus; B 241, 24 h, read-out: DIZ): 11 mm; zone of inhibition at 50000 µg/mL (Staphylococcus aureus; NRRL B 313, 24 h, read-out: DIZ): 15 mm
CC[C@H](CO)/N=C1\C[C@H]2CC[C@]1(C)C2(C)C	inactive	inactive	> 22.4	inactive	inactive	inactive		inactive	inactive		inactive	inactive	inactive	inactive	11	zone of inhibition at 50000 µg/mL (Priestia megaterium; NRRL 1353895, 24 h, read-out: DIZ): 10 mm

Source: ChEMBL document CHEMBL1932986, “Synthesis and in vitro antimycobacterial activity of compounds derived from (R)- and (S)-2-amino-1-butanol - The crucial role of the configuration” (Eur J Med Chem, 2012)
